Compound activity as filed in PubChem BioAssay.
This is a sample that favours compounds with a hit; in the whole collection about 1.6% have one here.
MBD2 inh – blocks human MBD2 binding to methylated DNA; Q9UBB5; AID 686964; hit rate 0.31% among 370,000; TR-FRET, MBD2 binding to methylated oligonucleotide; inhibition, % at 4.4 µM; in the data active = inhibition above about 13%
TDP2 inh – blocks human TDP2 phosphodiesterase activity | recombinant TDP2, T5PNP hydrolysis, p-nitrophenol absorbance 415 nm | O95551 | AID 720702 | inhibition, % at 12.8 µM | hit rate 0.34% among 370,000;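 active = inhibition above the mean of all tested compounds plus 3 SD, set per campaign, cut at about 25% in these data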;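 also: 0% = DMSO with enzyme and 100% = buffer with substrate but no TDP2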
Target sequence (O95551 whole entry, looked up): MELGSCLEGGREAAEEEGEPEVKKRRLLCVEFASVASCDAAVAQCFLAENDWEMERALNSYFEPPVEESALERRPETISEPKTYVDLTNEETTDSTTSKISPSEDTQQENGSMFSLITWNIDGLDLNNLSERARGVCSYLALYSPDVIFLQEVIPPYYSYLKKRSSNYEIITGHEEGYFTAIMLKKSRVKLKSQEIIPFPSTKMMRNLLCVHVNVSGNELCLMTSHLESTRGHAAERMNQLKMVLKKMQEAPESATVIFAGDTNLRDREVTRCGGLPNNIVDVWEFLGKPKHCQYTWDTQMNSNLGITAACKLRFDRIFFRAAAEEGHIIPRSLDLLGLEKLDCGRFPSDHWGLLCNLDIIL
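System: recombinant human TDP2 / Amount: 120 nM TDP2 per well / Also added: 5 mM T5PNP chromogenic substrate / Doses: 12.8 µM single point, 1% DMSO / Incubation: 2 h at 37 °C / Detection: p-Nitrophenol epi absorbance / Evaluation: % inhibition relative to enzyme-containing and enzyme-free wells / Repeats: singlicate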
UHRF1 MBD2 ctr – UHRF1 methyl-DNA binding inhibition; Q96T88; UHRF1 binding to methylated oligo, TR-FRET; inhibition, % at 4.4 µM; hit rate 0.75% among 370,000; AID 687016; in the data active = inhibition above about 21%;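 also: UHRF1 SRA domain binding a hemimethylated CpG hairpin DNA probe; 0% = median of test compound wells and 100% = reference inhibitor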
LEDGF integ inh – blocks HIV-1 LEDGF/p75-dependent DNA integration. inhibition, % at 3.7 µM. hit rate 0.64% among 370,000. TR-FRET IN-LEDGF/p75 DNA integration, Eu/Cy5;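 active = inhibition above the screen-wide mean plus 3 SD, cut at about 13% in these data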;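 also: signal is the Cy5 over europium emission ratio at 671 and 618 nm; 0% = plate median of compound wells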
TDP2 inh conf – confirmation of human TDP2 inhibitors; hit rate 22% among 1,100; shares compounds with TDP2 inh; inhibition, % at 12.8 µM; AID 743263; recombinant human TDP2, absorbance read-out; in the data active = inhibition above about 25%;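 also: 0% = vehicle with enzyme and 100% = no enzyme buffer only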
* = called active by the depositor; / = no result shown.

SMILES	MBD2 inh	TDP2 inh	UHRF1 MBD2 ctr	LEDGF integ inh	TDP2 inh conf
Cc1nnc(SCC(=O)Nc2sc3c(c2C#N)CCCCC3)n1N	-5	3	-3	-2	/
O=C(c1nc2ccccn2c1CNCCCn1cccn1)N1CCCC1	7	28*	24*	2	-8
Cc1cc(C)c2c(CN3CC(C)OC(C)C3)cc(=O)oc2c1C (stereo not given)	0	0	2	-6	/
N#Cc1ccccc1S(=O)(=O)N1CCN(CC(O)COc2ccccc2F)CC1 (stereo not given)	-1	28*	0	0	8
COc1ccc(N2C(=O)CC(Nc3ccc(N4CCOCC4)cc3)C2=O)c(OC)c1 (stereo not given)	-9	25*	-6	11	7
CCCNC(=O)c1ccc(N2CCC3(CC2)CC(c2ccccc2)=NO3)c(NC(=O)c2ccccc2)c1	-3	-5	-1	-1	/
O/N=C1\CCC\C1=C/c1ccco1	-3	-8	6	7	/
CC(C)c1ccc(NC(=O)NCc2ccccn2)cc1	1	52*	-3	-5	3
CCOC(=O)c1c(S(=O)(=O)NCC(=O)Nc2ccccc2F)c(C)n(C)c1C	0	25*	-1	-3	7
COc1ccccc1N1CCN(CCOc2c(OC)cccc2OC)CC1	-4	8	-1	-1	/
CC(OC(=O)/C=C/c1cccs1)C(=O)Nc1ccc(C(N)=O)cc1 (stereo not given)	-1	4	-3	-4	/
COC(=O)C1CCN(C(c2ccc(OC)c(OC)c2)c2sc3nc(C)nn3c2O)CC1 (stereo not given)	0	3	1	0	/
C=CCN(CC=C)C(=O)CN1C(=O)NC(C)(c2ccc3cc(OC)ccc3c2)C1=O (stereo not given)	-4	-1	-2	6	/
COc1ccc(NC(=O)c2cc(-c3ccc(C)c(C)c3O)n[nH]2)cc1Cl	-2	75*	1	2	2
Cc1ccc2[nH]c(O)c(N=Nc3nc4ccccc4s3)c2c1	-3	25*	2	-2	-18
CC(=O)c1ccc2c(c1)C1C=CCC1C(c1ccncc1)N2 (stereo not given)	-2	32*	-11	2	14
CC(C)CNC(=O)CSc1nc2scc(-c3ccccc3)c2c(=O)[nH]1	-3	-2	-4	3	/
CC1(C)CN=C(c2ccccc2)NC1	-7	-9	2	5	/
CN(C)c1ccc(N2C(=O)CC(Nc3ccc(N4CCOCC4)cc3)C2=O)cc1 (stereo not given)	3	1	-2	-1	/
O=C(O)CCCN1C(=O)/C(=C\c2ccc(-c3nc4ccccc4s3)o2)SC1=S	-3	0	8	0	/
CCOC(=O)N1CCN(C2=C(NS(=O)(=O)c3ccc(NC(C)=O)cc3)C(=O)c3ccccc3C2=O)CC1	-8	28*	-2	6	24
COc1ccc2c(/C=N/Nc3ccc(C(=O)O)cc3)c[nH]c2c1	3	-6	0	-1	/
Cc1ccccc1S(=O)Cc1ccc(C(=O)N2CCN(C(=O)c3ccco3)CC2)o1 (stereo not given)	1	39*	1	-1	-3
O=C(CN1CCCC1)Nc1ccc2c(c1)CCC2	0	28*	6	1	1
CC1=C(C(=O)OCC(C)C)C2(O)C(=O)c3ccccc3C2(O)N1 (stereo not given)	-8	47*	-7	-1	20
SMILES	MBD2 inh	TDP2 inh	UHRF1 MBD2 ctr	LEDGF integ inh	TDP2 inh conf
COc1ccccc1NC(=O)N1CCN(CCc2ccccc2)CC1	-3	-6	0	-2	/
COc1ccc(/C=N/NC(=O)c2nnn(-c3nonc3N)c2CN(C)c2ccccc2)cc1	3	27*	0	1	7
COc1ccc(F)cc1S(=O)(=O)NCc1cc(=O)n(C)c(=O)n1C	-4	25*	0	0	4
CC1=NN(c2ccccc2)C(=O)C1N=Nc1ccc(N)cc1 (stereo not given)	-5	29*	-7	4	-1
CC(c1nc2scc(-c3ccccc3)c2c(=O)[nH]1)N1CCN(CC(=O)NC2CC2)CC1 (stereo not given)	3	32*	-4	-2	1
CCCCNc1cc(NC(C)=O)cc2cc(OC)c(OC)cc12	-3	30*	-2	-4	29*
O=C(NC1CCCC1)C1c2ccccc2OCC(=O)N1Cc1ccccn1 (stereo not given)	-2	2	-2	8	/
CCOc1ccccc1N1CCN(C(=O)c2cc3ccccc3cc2OC)CC1	-1	-6	2	1	/
CCOC(=O)C1(CCCc2ccccc2)CCN(CC(O)CO)CC1 (stereo not given)	7	-2	2	-1	/
CCc1ccc(OCCOCCN2CCN(C)CC2)cc1	-1	32*	-1	4	20
Cc1ccc(NC(=O)Cn2ncc3c([nH]c4ccccc43)c2=O)cc1Cl	2	2	-2	3	/
Cc1cc(C)n(/C(=C/N(C)C)C(=O)c2ccccc2)n1	-4	-4	0	6	/
O=S(=O)(Nc1c(S(=O)(=O)c2ccccc2)c2nc3ccccc3nc2n1C1CCCCC1)c1ccccc1	2	89*	8	33*	84*
CC(OC(=O)c1ccc(Cl)cc1)C(=O)NCc1ccc2c(c1)OCO2 (stereo not given)	-1	1	3	-2	/
Nc1c(S(=O)(=O)c2cccs2)c2nc3ccccc3nc2n1Cc1ccccc1	5	44*	9	6	4
Cc1ccc(OCCOc2cccc3ccc(C)nc23)c([N+](=O)[O-])c1	-3	25*	-4	2	10
CCn1ccnc1C(O)c1cccc2ccccc12 (stereo not given)	3	14	-2	2	/
COc1ccc(C2=NN(C(=O)CSc3nc(=O)n4cc(C)ccc4n3)C(c3ccc(C)cc3)C2)cc1 (stereo not given)	-7	2	-3	2	/
CCN1CCN(CCOCCOc2ccccc2)CC1	-3	28*	-1	0	11
C=CCn1c(NS(=O)(=O)c2ccccc2)c(S(=O)(=O)c2ccc(C)cc2)c2nc3ccccc3nc21	-1	37*	3	5	39*
CN(Cc1c(C(=O)N/N=C/c2ccccc2)nnn1-c1nonc1N)c1ccccc1	-5	-2	-2	3	/
CC(C)CNC(C(=O)Nc1ccc([N+](=O)[O-])cc1Br)c1ccccc1 (stereo not given)	-1	-1	-2	-3	/
COc1ccc(CN(C(=O)c2snc(C(N)=O)c2N)C(CC(C)C)C(=O)NC2CCCCC2)cc1 (stereo not given)	-5	2	2	-1	/
CCCCN(C)CCNC(=O)c1nn(-c2ccc(OC)cc2)c(=O)c2c1c1ccccc1n2C	3	-4	2	2	/
Cc1cc(Nc2nnnn2-c2ccccc2)n(-c2ccccc2)n1	6	-2	5	1	/
CCN1CCN(C2=C(NS(=O)(=O)c3ccc(C)cc3)C(=O)c3ccccc3C2=O)CC1	-19	25*	-13	5	13
